Source: ChEMBL document CHEMBL3085676, “Self-assembly to function: design, synthesis, and broad spectrum antimicrobial properties of short hybrid E-vinylogous lipopeptides” (J Med Chem, 2013)
Values after ≈ are worked out from the molar mass of the structure shown. Active and inactive are the calls of the source. The calls are words filed in the database; no cut-off is given here.

system: Escherichia coli; experiment: Antibacterial activity against Escherichia coli K-12 NCIM 2563 assessed as disruption of cell membrane at 50 uM after 1 hr by atomic force microscopic analysis; type: functional, organism-based; settings: not given
Summary of the method: (§1)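 E. coli grown in MHB and C. albicans in potato dextrose broth were pelleted and resuspended in deionized water. Cells incubated with 50 µM peptide at 37 °C for 1 h, dried 30 min at 25 °C on poly-L-lysine glass, and imaged by AFM in intermittent contact mode. Peptide-free cells served as control.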

| SMILES | Activity |
| --- | --- |
| CCCCCCCC(=O)N[C@H](/C=C/C(=O)N[C@@H](CCCCN)C(=O)N[C@H](/C=C/C(=O)N[C@@H](CCCCN)C(N)=O)Cc1ccccc1)Cc1ccccc1 | Active |
| CCCCCCCC(=O)N[C@@H](C)/C=C/C(=O)N[C@@H](CCCCN)C(=O)N[C@@H](C)/C=C/C(=O)N[C@@H](CCCCN)C(N)=O | Active |

system: Klebsiella pneumoniae; experiment: Antibacterial activity against Klebsiella pneumoniae NCIM 2957 after 18 to 20 hrs by broth dilution assay; type: functional; settings: not given
Summary of the method: (§2)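 Two-fold serial dilutions in Mueller-Hinton broth, run in triplicate. Overnight 37 °C cultures diluted to 10⁶ CFU/mL and added 1:1 to the peptide, then incubated at 37 °C for 18-20 h. Growth was read as absorbance at 492 nm against no-peptide controls. MIC taken as the lowest concentration giving complete inhibition or killing. Reproducible across three independent triplicates.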

| MIC [µg/mL] | SMILES |
| --- | --- |
| 3.12 (≈ 4.18 µM) | CCCCCCCC(=O)N[C@H](/C=C/C(=O)N[C@@H](CCCCN)C(=O)N[C@H](/C=C/C(=O)N[C@@H](CCCCN)C(N)=O)Cc1ccccc1)Cc1ccccc1 |
| > 100 | CCCCCCCC(=O)N[C@@H](C)/C=C/C(=O)N[C@@H](CCCCN)C(=O)N[C@@H](C)/C=C/C(=O)N[C@@H](CCCCN)C(N)=O |

system: Saccharomyces cerevisiae; experiment: Antifungal activity against Saccharomyces cerevisiae NCIM 3454 after 48 to 72 hrs; type: functional; settings: not given
Summary of the method: (§3)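 Peptide in water was serially diluted two-fold in potato dextrose broth and mixed 1:1 with yeast suspension at 2×10³ CFU/ml. Incubated at 25 °C for 48-72 h, with growth read as absorbance at 620 nm against a peptide-free culture. MIC was the lowest concentration giving complete growth inhibition. Run in triplicate.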

| MIC [µg/mL] | SMILES |
| --- | --- |
| 3.12 (≈ 4.18 µM) | CCCCCCCC(=O)N[C@H](/C=C/C(=O)N[C@@H](CCCCN)C(=O)N[C@H](/C=C/C(=O)N[C@@H](CCCCN)C(N)=O)Cc1ccccc1)Cc1ccccc1 |
| > 100 | CCCCCCCC(=O)N[C@@H](C)/C=C/C(=O)N[C@@H](CCCCN)C(=O)N[C@@H](C)/C=C/C(=O)N[C@@H](CCCCN)C(N)=O |

system: not listed separately; experiment: Hemolytic activity in human RBC after 1 hr; type: ADME, cell-based; settings: erythrocyte
Summary of the method: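 Fresh EDTA-collected human RBCs washed four times in Tris-buffered saline (10 mM Tris, 150 mM NaCl, pH 7.2) and used at 4% v/v, mixed 1:1 with two-fold serially diluted peptide (top 100 µg/ml before mixing). Incubated at 37 °C for 1 h and centrifuged; supernatant hemoglobin read at 540 nm. Buffer and 1% Triton-X served as negative and positive controls. Percent hemolysis = (A−A_N)/(A_P−A_N)×100. Run in duplicate.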

| SMILES | HD10 [µg/mL] |
| --- | --- |
| CCCCCCCC(=O)N[C@H](/C=C/C(=O)N[C@@H](CCCCN)C(=O)N[C@H](/C=C/C(=O)N[C@@H](CCCCN)C(N)=O)Cc1ccccc1)Cc1ccccc1 | 16 |
| CCCCCCCC(=O)N[C@@H](C)/C=C/C(=O)N[C@@H](CCCCN)C(=O)N[C@@H](C)/C=C/C(=O)N[C@@H](CCCCN)C(N)=O | 58 |

system: Candida albicans; experiment: Antifungal activity against Candida albicans NCIM 3471 after 48 to 72 hrs; type: functional; settings: not given; summary of the method: as §3

| MIC [µg/mL] | SMILES |
| --- | --- |
| 3.12 (≈ 4.18 µM) | CCCCCCCC(=O)N[C@H](/C=C/C(=O)N[C@@H](CCCCN)C(=O)N[C@H](/C=C/C(=O)N[C@@H](CCCCN)C(N)=O)Cc1ccccc1)Cc1ccccc1 |
| > 100 | CCCCCCCC(=O)N[C@@H](C)/C=C/C(=O)N[C@@H](CCCCN)C(=O)N[C@@H](C)/C=C/C(=O)N[C@@H](CCCCN)C(N)=O |

system: Escherichia coli; experiment: Antibacterial activity against Escherichia coli expressing pUC19 plasmid assessed as disruption of cytoplasmic membrane at 20 ug/mL after 1 hr by beta-galactosidase leakage assay; type: functional, organism-based; settings: not given
Summary of the method: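 E. coli TOP10 transformed with pUC19 (lacZ) grown in LB with 100 µg/ml ampicillin at 37 °C to A660 0.6, then washed three times. Peptide stock (200 µg/ml) added 1:10 to cells and incubated at 37 °C for 1 h. After centrifugation, supernatant was mixed with 4-methylumbelliferyl substrate and fluorescence followed for 1 h. Initial velocities used; water blank; triplicates.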

| SMILES | Activity |
| --- | --- |
| CCCCCCCC(=O)N[C@H](/C=C/C(=O)N[C@@H](CCCCN)C(=O)N[C@H](/C=C/C(=O)N[C@@H](CCCCN)C(N)=O)Cc1ccccc1)Cc1ccccc1 | Active |

system: Nakaseomyces glabratus; experiment: Antifungal activity against Candida glabrata NCIM 3237 after 48 to 72 hrs; type: functional; settings: not given; summary of the method: as §3

| MIC [µg/mL] | SMILES |
| --- | --- |
| 3.12 (≈ 4.18 µM) | CCCCCCCC(=O)N[C@H](/C=C/C(=O)N[C@@H](CCCCN)C(=O)N[C@H](/C=C/C(=O)N[C@@H](CCCCN)C(N)=O)Cc1ccccc1)Cc1ccccc1 |
| 50 (≈ 84.2 µM) | CCCCCCCC(=O)N[C@@H](C)/C=C/C(=O)N[C@@H](CCCCN)C(=O)N[C@@H](C)/C=C/C(=O)N[C@@H](CCCCN)C(N)=O |

system: Salmonella typhimurium; experiment: Antibacterial activity against Salmonella typhimurium NCIM 2501 after 18 to 20 hrs by broth dilution assay; type: functional, Salmonella enterica subsp. enterica serovar Typhimurium; settings: Salmonella enterica; summary of the method: as §2

| MIC [µg/mL] | SMILES |
| --- | --- |
| 3.12 (≈ 4.18 µM) | CCCCCCCC(=O)N[C@H](/C=C/C(=O)N[C@@H](CCCCN)C(=O)N[C@H](/C=C/C(=O)N[C@@H](CCCCN)C(N)=O)Cc1ccccc1)Cc1ccccc1 |
| > 100 | CCCCCCCC(=O)N[C@@H](C)/C=C/C(=O)N[C@@H](CCCCN)C(=O)N[C@@H](C)/C=C/C(=O)N[C@@H](CCCCN)C(N)=O |

system: Pseudomonas aeruginosa; experiment: Antibacterial activity against Pseudomonas aeruginosa NCIM 5029 after 18 to 20 hrs by broth dilution assay; type: functional; settings: not given; summary of the method: as §2

| MIC [µg/mL] | SMILES |
| --- | --- |
| 3.12 (≈ 4.18 µM) | CCCCCCCC(=O)N[C@H](/C=C/C(=O)N[C@@H](CCCCN)C(=O)N[C@H](/C=C/C(=O)N[C@@H](CCCCN)C(N)=O)Cc1ccccc1)Cc1ccccc1 |
| > 100 | CCCCCCCC(=O)N[C@@H](C)/C=C/C(=O)N[C@@H](CCCCN)C(=O)N[C@@H](C)/C=C/C(=O)N[C@@H](CCCCN)C(N)=O |

system: Escherichia coli; experiment: Antibacterial activity against Escherichia coli K-12 NCIM 2563 after 18 to 20 hrs by broth dilution assay; type: functional; settings: not given; summary of the method: as §2

| MIC [µg/mL] | SMILES |
| --- | --- |
| 1.56 (≈ 2.09 µM) | CCCCCCCC(=O)N[C@H](/C=C/C(=O)N[C@@H](CCCCN)C(=O)N[C@H](/C=C/C(=O)N[C@@H](CCCCN)C(N)=O)Cc1ccccc1)Cc1ccccc1 |
| > 100 | CCCCCCCC(=O)N[C@@H](C)/C=C/C(=O)N[C@@H](CCCCN)C(=O)N[C@@H](C)/C=C/C(=O)N[C@@H](CCCCN)C(N)=O |

system: Staphylococcus aureus; experiment: Antibacterial activity against Staphylococcus aureus NCIM 5021 after 18 to 20 hrs by broth dilution assay; type: functional; settings: not given; summary of the method: as §2

| MIC [µg/mL] | SMILES |
| --- | --- |
| 3.12 (≈ 4.18 µM) | CCCCCCCC(=O)N[C@H](/C=C/C(=O)N[C@@H](CCCCN)C(=O)N[C@H](/C=C/C(=O)N[C@@H](CCCCN)C(N)=O)Cc1ccccc1)Cc1ccccc1 |
| > 100 | CCCCCCCC(=O)N[C@@H](C)/C=C/C(=O)N[C@@H](CCCCN)C(=O)N[C@@H](C)/C=C/C(=O)N[C@@H](CCCCN)C(N)=O |

system: Escherichia coli; experiment: Antibacterial activity against Escherichia coli K-12 NCIM 2563 at 50 uM after 60 mins by FITC uptake assay; type: functional, organism-based; settings: not given
Summary of the method: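 E. coli grown in MHB to OD 0.6, washed, and suspended at 2×10⁷ cfu/ml in 10 mM sodium phosphate pH 7.4. Cells incubated with 50 µM peptide at 37 °C for 60 min, then immobilized on poly-L-lysine slides for 50 min at 30 °C. FITC (10 µg/ml) added, slides washed, and cells examined by fluorescence microscopy. Solvent-treated control.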

| SMILES | Activity |
| --- | --- |
| CCCCCCCC(=O)N[C@H](/C=C/C(=O)N[C@@H](CCCCN)C(=O)N[C@H](/C=C/C(=O)N[C@@H](CCCCN)C(N)=O)Cc1ccccc1)Cc1ccccc1 | Active |

system: Candida albicans; experiment: Antifungal activity against Candida albicans NCIM 3471 assessed as disruption of cell membrane by atomic force microscopic analysis; type: functional, organism-based; settings: not given; summary of the method: as §1

| SMILES | Activity |
| --- | --- |
| CCCCCCCC(=O)N[C@H](/C=C/C(=O)N[C@@H](CCCCN)C(=O)N[C@H](/C=C/C(=O)N[C@@H](CCCCN)C(N)=O)Cc1ccccc1)Cc1ccccc1 | Active |
| CCCCCCCC(=O)N[C@@H](C)/C=C/C(=O)N[C@@H](CCCCN)C(=O)N[C@@H](C)/C=C/C(=O)N[C@@H](CCCCN)C(N)=O | Active |

system: Escherichia coli; experiment: Antibacterial activity against Escherichia coli NCIM 2065 after 18 to 20 hrs by broth dilution assay; type: functional; settings: not given; summary of the method: as §2

| MIC [µg/mL] | SMILES |
| --- | --- |
| 1.56 (≈ 2.09 µM) | CCCCCCCC(=O)N[C@H](/C=C/C(=O)N[C@@H](CCCCN)C(=O)N[C@H](/C=C/C(=O)N[C@@H](CCCCN)C(N)=O)Cc1ccccc1)Cc1ccccc1 |
| > 100 | CCCCCCCC(=O)N[C@@H](C)/C=C/C(=O)N[C@@H](CCCCN)C(=O)N[C@@H](C)/C=C/C(=O)N[C@@H](CCCCN)C(N)=O |

system: Cryptococcus neoformans; experiment: Antifungal activity against Cryptococcus neoformans NCIM 3542 after 48 to 72 hrs; type: functional; settings: not given; summary of the method: as §3

| MIC [µg/mL] | SMILES |
| --- | --- |
| 3.12 (≈ 4.18 µM) | CCCCCCCC(=O)N[C@H](/C=C/C(=O)N[C@@H](CCCCN)C(=O)N[C@H](/C=C/C(=O)N[C@@H](CCCCN)C(N)=O)Cc1ccccc1)Cc1ccccc1 |
| > 100 | CCCCCCCC(=O)N[C@@H](C)/C=C/C(=O)N[C@@H](CCCCN)C(=O)N[C@@H](C)/C=C/C(=O)N[C@@H](CCCCN)C(N)=O |
